What was measured:
Rattus norvegicus [1] = assay: Neurotoxicity in rat assessed as neurological deficit at 125 mg/kg, po after 8 hrs; format: toxicity, organism-based; set-up: dose 125 mg/kg, route oral; details: in vivo
Method in brief: (§1)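 Rats given the compound, suspended in 0.5% methylcellulose, by the stated route and dose. Neurological deficit was recorded at the listed times as ataxia and loss of placing response and muscle tone. Reported as number of rats showing toxicity/number tested.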

Rattus norvegicus [2] = assay: Neurotoxicity in rat assessed as neurological deficit at 125 mg/kg, po after 2 hrs; format: toxicity, organism-based; set-up: dose 125 mg/kg, route oral; details: in vivo; method in brief: as §1
Rattus norvegicus [3] = assay: Neurotoxicity in rat assessed as neurological deficit at 250 mg/kg, po after 0.5 hrs; format: toxicity, organism-based; set-up: dose 250 mg/kg, route oral; details: in vivo; method in brief: as §1
[4] = Neurotoxicity in po dosed rat assessed as neurological deficit […]; format: toxicity, organism-based; details: in vivo
Method in brief: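 Rats dosed orally with a suspension in 0.5% methylcellulose. Neurological deficit judged by ataxia and loss of placing response and muscle tone.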

Rattus norvegicus [5] = assay: Neurotoxicity in rat assessed as neurological deficit at 250 mg/kg, po after 24 hrs; format: toxicity, organism-based; set-up: dose 250 mg/kg, route oral; details: in vivo; method in brief: as §1
Rattus norvegicus [6] = assay: Neurotoxicity in rat assessed as neurological deficit at 62.5 mg/kg, po after 0.5 hrs; format: toxicity, organism-based; set-up: dose 62.5 mg/kg, route oral; details: in vivo
Method in brief: (§2)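 Rats dosed orally with test agent suspended in 0.5% methylcellulose and observed for up to 24 h (time-to-peak-effect design). Neurological deficit was scored as ataxia with loss of placing response and muscle tone. Two rats per dose per time point; results given as number toxic/number tested.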

Mus musculus [7] = assay: Anticonvulsant activity in ip dosed mouse assessed as time to show peak effect of protection against maximal electric shock-induced seizures; format: functional
Method in brief: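 Time-to-peak-effect assay: MES protection read at 0.25–4 h after dosing. Mice ip (60–130 mg/kg), rats po (15 or 30 mg/kg) or ip (30 mg/kg). Groups of 4–8; result is protected/tested.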

Mus musculus [8] = assay: Neurotoxicity in mouse assessed as inability to maintain equilibrium on rotarod at 100 mg/kg, ip after 4 hrs by rotarod test; format: toxicity, organism-based; set-up: dose 100 mg/kg, route intraperitoneal; details: in vivo
Method in brief: (§3)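 Drug given ip to mice as a suspension in 0.5% methylcellulose. At the stated time after dosing, each mouse was placed on a 1 inch knurled rod turning at 6 rpm. Neurotoxicity = inability to stay balanced at least 1 min in each of three trials. Scored as animals toxic/animals tested in small groups.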

Rattus norvegicus [9] = assay: Neurotoxicity in rat assessed as neurological deficit at 62.5 mg/kg, po after 24 hrs; format: toxicity, organism-based; set-up: dose 62.5 mg/kg, route oral; details: in vivo; method in brief: as §2
Rattus norvegicus [10] = assay: Neurotoxicity in rat assessed as neurological deficit at 250 mg/kg, po after 4 hrs; format: toxicity, organism-based; set-up: dose 250 mg/kg, route oral; details: in vivo; method in brief: as §1
Rattus norvegicus [11] = assay: Neurotoxicity in rat assessed as neurological deficit at 125 mg/kg, po after 1 hr; format: toxicity, organism-based; set-up: dose 125 mg/kg, route oral; details: in vivo; method in brief: as §1
Rattus norvegicus [12] = assay: Neurotoxicity in rat assessed as neurological deficit at 30 mg/kg, po after 0.25 hrs […]; format: toxicity, organism-based; set-up: dose 30 mg/kg, route oral; details: in vivo; method in brief: as §1
Rattus norvegicus [13] = assay: Neurotoxicity in rat assessed as neurological deficit at 30 mg/kg, po after 0.5 hrs […]; format: toxicity, organism-based; set-up: dose 30 mg/kg, route oral; details: in vivo; method in brief: as §1
Rattus norvegicus [14] = assay: Neurotoxicity in rat assessed as neurological deficit at 62.5 mg/kg, po after 2 hrs; format: toxicity, organism-based; set-up: dose 62.5 mg/kg, route oral; details: in vivo; method in brief: as §2
Rattus norvegicus [15] = assay: Neurotoxicity in rat assessed as neurological deficit at 500 mg/kg, po after 2 hrs; format: toxicity, organism-based; set-up: dose 500 mg/kg, route oral; details: in vivo; method in brief: as §1
Rattus norvegicus [16] = assay: Neurotoxicity in rat assessed as neurological deficit at 125 mg/kg, po after 0.25 hrs; format: toxicity, organism-based; set-up: dose 125 mg/kg, route oral; details: in vivo; method in brief: as §1
Rattus norvegicus [17] = assay: Neurotoxicity in rat assessed as neurological deficit at 62.5 mg/kg, po after 4 hrs; format: toxicity, organism-based; set-up: dose 62.5 mg/kg, route oral; details: in vivo; method in brief: as §2
Rattus norvegicus [18] = assay: Neurotoxicity in rat assessed as neurological deficit at 62.5 mg/kg, po after 8 hrs; format: toxicity, organism-based; set-up: dose 62.5 mg/kg, route oral; details: in vivo; method in brief: as §2
Rattus norvegicus [19] = assay: Neurotoxicity in rat assessed as neurological deficit at 500 mg/kg, po after 6 hrs; format: toxicity, organism-based; set-up: dose 500 mg/kg, route oral; details: in vivo; method in brief: as §2
Rattus norvegicus [20] = assay: Neurotoxicity in rat assessed as neurological deficit at 125 mg/kg, po after 24 hrs; format: toxicity, organism-based; set-up: dose 125 mg/kg, route oral; details: in vivo; method in brief: as §1
Rattus norvegicus [21] = assay: Neurotoxicity in rat assessed as neurological deficit at 500 mg/kg, po after 24 hrs; format: toxicity, organism-based; set-up: dose 500 mg/kg, route oral; details: in vivo; method in brief: as §1
Mus musculus [22] = assay: Neurotoxicity in mouse assessed as inability to maintain equilibrium on rotarod at 300 mg/kg, ip after 0.5 hrs by rotarod test; format: toxicity, organism-based; set-up: dose 300 mg/kg, route intraperitoneal; details: in vivo; method in brief: as §3
Rattus norvegicus [23] = assay: Neurotoxicity in rat assessed as neurological deficit at 500 mg/kg, po after 4 hrs; format: toxicity, organism-based; set-up: dose 500 mg/kg, route oral; details: in vivo; method in brief: as §2
Rattus norvegicus [24] = assay: Neurotoxicity in rat assessed as neurological deficit at 250 mg/kg, po after 2 hrs; format: toxicity, organism-based; set-up: dose 250 mg/kg, route oral; details: in vivo; method in brief: as §1
Rattus norvegicus [25] = assay: Neurotoxicity in rat assessed as neurological deficit at 250 mg/kg, po after 6 hrs; format: toxicity, organism-based; set-up: dose 250 mg/kg, route oral; details: in vivo; method in brief: as §1
Mus musculus [26] = assay: Neurotoxicity in mouse assessed as inability to maintain equilibrium on rotarod at 300 mg/kg, ip after 4 hrs by rotarod test; format: toxicity, organism-based; set-up: dose 300 mg/kg, route intraperitoneal; details: in vivo; method in brief: as §3
Rattus norvegicus [27] = assay: Neurotoxicity in rat assessed as neurological deficit at 250 mg/kg, po after 1 hr; format: toxicity, organism-based; set-up: dose 250 mg/kg, route oral; details: in vivo; method in brief: as §1

Cc1cccc(C)c1OCC(=O)NC1CCCCC1O.Cl (racemic; 1)
> 500 mg/kg: TD50 [4]
0.25 h: Time (Mus musculus [7])
Toxic: Activity (Mus musculus [22])
Non-toxic: Activity (Rattus norvegicus [1]) | Activity (Rattus norvegicus [2]) | Activity (Rattus norvegicus [3]) | Activity (Rattus norvegicus [5]) | Activity (Rattus norvegicus [6]) | Activity (Mus musculus [8]) | Activity (Rattus norvegicus [9]) | Activity (Rattus norvegicus [10]) | Activity (Rattus norvegicus [11]) | Activity (Rattus norvegicus [12]) | Activity (Rattus norvegicus [13]) | Activity (Rattus norvegicus [14]) | Activity (Rattus norvegicus [15]) | Activity (Rattus norvegicus [16]) | Activity (Rattus norvegicus [17]) | Activity (Rattus norvegicus [18]) | Activity (Rattus norvegicus [19]) | Activity (Rattus norvegicus [20]) | Activity (Rattus norvegicus [21]) | Activity (Rattus norvegicus [23]) | Activity (Rattus norvegicus [24]) | Activity (Rattus norvegicus [25]) | Activity (Mus musculus [26]) | Activity (Rattus norvegicus [27])
